Data on 22 molecules can be found in ChEMBL document CHEMBL1143440, “Tetrakis-azaaromatic quaternary ammonium salts: novel subtype-selective antagonists at neuronal nicotinic receptors that mediate nicotine-evoked dopamine release” (Bioorg Med Chem Lett, 2008).

Test [1] deals with Neuronal acetylcholine receptor; alpha4/beta2 (Rattus norvegicus) (UniProt P09483+P12390). The test can be described thus: Displacement of [3H]nicotine from alpha4beta2 nAChR in rat brain membrane at 100 nM. Format: cell membranes. The gist of the method: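 Whole rat brain membranes, [3H]nicotine binding at 3 nM radioligand; nonspecific binding defined with 10 μM […]. Analogue tested at a 100 nM probe concentration. Inhibition expressed as percent of radioligand binding without analogue. At least three independent experiments, each in duplicate.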
Background: In a radioligand displacement assay an active substance lowers the binding of a labelled ligand.

Another test is filed under the species Rattus norvegicus. As to the kind of experiment: Inhibition of nAChR-mediated nicotine-evoked [3H]DA release in superfused rat striatal slices at 100 nM. The gist of the method: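 Rat striatal slices, preloaded with [3H]DA, superfused 36 min with or without 100 nM analogue, then 36 min more with 10 μM S(-)-nicotine added. Inhibition expressed as percent of the nicotine-evoked [3H]DA overflow without analogue. At least three independent experiments, each in duplicate.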

The target in test [2] is Neuronal acetylcholine receptor subunit alpha-7 (Rattus norvegicus) (UniProt Q05941). As to the kind of experiment: Displacement of [3H]methyllycaconitine from alpha7 nAChR in rat brain membrane at 100 nM. Format: cell membranes. In outline: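 Whole rat brain membranes, [3H]MLA binding at 2.5 nM radioligand; nonspecific binding defined with 10 μM nicotine. Analogue tested at a 100 nM probe concentration. Inhibition expressed as percent of radioligand binding without analogue. At least three independent experiments, each in duplicate.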

Test [3] is described as follows: Inhibition of nAChR-mediated nicotine-evoked [3H]DA release in superfused rat striatal slices. The gist of the method:
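Superfused rat striatal slices, [3H]DA overflow evoked by 10 μM S(-)-nicotine after 36 min analogue pre-exposure, superfusion continued 36 min. Full concentration range 1 nM to 10 μM. IC50 from iterative nonlinear least-squares curve fitting; 4–5 independent experiments, each in duplicate.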

Test [4] deals with Neuronal acetylcholine receptor subunit alpha-7 (Rattus norvegicus, UniProt Q05941). As to the kind of experiment: Displacement of [3H]methyllycaconitine from alpha7 nAChR in rat brain membrane. Format: cell membranes.
Chain of Neuronal acetylcholine receptor subunit alpha-7 (Q05941 whole entry): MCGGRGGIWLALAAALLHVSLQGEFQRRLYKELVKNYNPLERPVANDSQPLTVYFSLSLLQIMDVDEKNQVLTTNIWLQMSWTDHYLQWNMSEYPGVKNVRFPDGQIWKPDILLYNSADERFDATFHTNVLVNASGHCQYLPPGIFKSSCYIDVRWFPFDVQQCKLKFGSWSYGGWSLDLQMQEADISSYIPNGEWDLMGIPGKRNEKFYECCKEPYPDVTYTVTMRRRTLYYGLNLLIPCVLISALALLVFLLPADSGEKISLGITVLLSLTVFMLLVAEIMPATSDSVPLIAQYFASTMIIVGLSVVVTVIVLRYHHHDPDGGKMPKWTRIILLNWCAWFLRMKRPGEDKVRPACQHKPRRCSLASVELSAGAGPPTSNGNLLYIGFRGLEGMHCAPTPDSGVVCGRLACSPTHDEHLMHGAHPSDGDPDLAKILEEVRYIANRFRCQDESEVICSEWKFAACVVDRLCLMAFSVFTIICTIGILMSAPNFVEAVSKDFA

Chain of Neuronal acetylcholine receptor subunit alpha-7 (Rattus norvegicus) (Q05941 whole entry): as above

The term inhibition denotes the relative decrease from the control value, in per cent. A high value points to strong suppression. For the molecule `Cc1cc(C)c[n+](CCCC#Cc2cc(C#CCCC[n+]3cc(C)cc(C)c3)c(C#CCCC[n+]3cc(C)cc(C)c3)cc2C#CCCC[n+]2cc(C)cc(C)c2)c1`, the Activity in test [1] was determined as 0%; in test [2], 3.9%. In the test filed under Rattus norvegicus, this molecule registered an inhibition of 12%.

`C(#Cc1cc(C#CCCC[n+]2ccc3ccccc3c2)c(C#CCCC[n+]2ccc3ccccc3c2)cc1C#CCCC[n+]1ccc2ccccc2c1)CCC[n+]1ccc2ccccc2c1`: the figures for the Activity in test [1] and in test [2] were 0% and 4.9%, respectively. For the same molecule, in the test filed under Rattus norvegicus, the inhibition turned out to be 39%.

As to `C(#Cc1cc(C#CCCC[n+]2ccc3c(c2)CCCC3)c(C#CCCC[n+]2ccc3c(c2)CCCC3)cc1C#CCCC[n+]1ccc2c(c1)CCCC2)CCC[n+]1ccc2c(c1)CCCC2`, the Activity in test [1] was 9.7%; in test [2], 17%. Further, in the test listed under Rattus norvegicus, the inhibition worked out at 24%.

Regarding `Cc1ccc[n+](CCCC#Cc2cc(C#CCCC[n+]3cccc(C)c3)c(C#CCCC[n+]3cccc(C)c3)cc2C#CCCC[n+]2cccc(C)c2)c1`, the Activity in test [1] is 11%; in test [2], 18%. The inhibition in the test filed under Rattus norvegicus is 16%.

As a reminder, the IC50 is the concentration at which inhibition is half-maximal. The low end stands for greater potency in that assay, the high end for weaker potency in that assay. `c1ccc(Cc2ccc[n+](CCCCCc3cc(CCCCC[n+]4cccc(Cc5ccccc5)c4)c(CCCCC[n+]4cccc(Cc5ccccc5)c4)cc3CCCCC[n+]3cccc(Cc4ccccc4)c3)c2)cc1`: the Activity was found to be 13% in test [1] and 16% in test [2]. For the same molecule, the IC50 in test [3] stood at 28 nM. Further, the inhibition in the test filed under Rattus norvegicus was found to be 54%.

In the case of `Cc1cc(C)c[n+](CCCCCc2cc(CCCCC[n+]3cc(C)cc(C)c3)c(CCCCC[n+]3cc(C)cc(C)c3)cc2CCCCC[n+]2cc(C)cc(C)c2)c1`, the Activity in test [1] amounted to 3.7%; in test [2], 15%. In addition, the inhibition in the test listed under Rattus norvegicus stood at 45%.

Turning to `Cc1cc[n+](CCCC#Cc2cc(C#CCCC[n+]3ccc(C)cc3)c(C#CCCC[n+]3ccc(C)cc3)cc2C#CCCC[n+]2ccc(C)cc2)cc1`, the figures for the Activity in test [1] and in test [2] were 24% and 3%, respectively. The molecule further yielded an inhibition in the test filed under Rattus norvegicus of 35%.

With `c1c(CCCCC[n+]2ccc3c(c2)CCCC3)c(CCCCC[n+]2ccc3c(c2)CCCC3)cc(CCCCC[n+]2ccc3c(c2)CCCC3)c1CCCCC[n+]1ccc2c(c1)CCCC2`, the figures for the Activity in test [1] and in test [2] were 0.9% and 27%, respectively. Moreover, the inhibition in the test filed under Rattus norvegicus was 27%.

As for `OCCCc1ccc[n+](CCCC#Cc2cc(C#CCCC[n+]3cccc(CCCO)c3)c(C#CCCC[n+]3cccc(CCCO)c3)cc2C#CCCC[n+]2cccc(CCCO)c2)c1`, the Activity in test [1] amounted to 0%; in test [2], 5.7%. For the same molecule, the inhibition in the test filed under Rattus norvegicus came out at 41%.

On to `C(#Cc1cc(C#CCCC[n+]2cccc(-c3ccccc3)c2)c(C#CCCC[n+]2cccc(-c3ccccc3)c2)cc1C#CCCC[n+]1cccc(-c2ccccc2)c1)CCC[n+]1cccc(-c2ccccc2)c1`, for which the Activity was determined as 0.3% in test [1] and 53% in test [2]. In addition, the inhibition in the test filed under Rattus norvegicus was 37%.

Turning to `OCCCc1ccc[n+](CCCCCc2cc(CCCCC[n+]3cccc(CCCO)c3)c(CCCCC[n+]3cccc(CCCO)c3)cc2CCCCC[n+]2cccc(CCCO)c2)c1`, the Activity came to 9.6% in test [1] and 20% in test [2]. The same molecule gave an IC50 in test [3] of 3.38 nM. In addition, the inhibition in the test filed under Rattus norvegicus was determined as 64%.

Consider `Cc1ccc[n+](CCCC#Cc2cc(C#CCCC[n+]3cccc(C)c3)cc(C#CCCC[n+]3cccc(C)c3)c2)c1`, for which the values for the Activity in test [1] and in test [2] were 10% and 0%, respectively. In test [3], this molecule yielded an IC50 of 0.2 nM. In addition, in the test filed under Rattus norvegicus, the inhibition is 40%.

For `C(#Cc1cc(C#CCCC[n+]2cccc(Cc3ccccc3)c2)c(C#CCCC[n+]2cccc(Cc3ccccc3)c2)cc1C#CCCC[n+]1cccc(Cc2ccccc2)c1)CCC[n+]1cccc(Cc2ccccc2)c1`, the figures for the Activity in test [1] and in test [2] were 2.9% and 53%, respectively. Besides, the inhibition in the test listed under Rattus norvegicus amounted to 17%.

For the molecule `CN1CCC[C@H]1c1ccc[n+](CCCCCc2cc(CCCCC[n+]3cccc([C@@H]4CCCN4C)c3)c(CCCCC[n+]3cccc([C@@H]4CCCN4C)c3)cc2CCCCC[n+]2cccc([C@@H]3CCCN3C)c2)c1`, the Activity in test [1] stood at 7.4%; in test [2], 26%. Moreover, the inhibition in the test listed under Rattus norvegicus is 43%.

The Ki is a measure of affinity in units of concentration, obtained from inhibition or displacement. A high value points to weaker binding. `Cc1ccc[n+](CCCCCCCCCCCC[n+]2cccc(C)c2)c1` displayed a Ki in test [4] greater than 100000 nM. Moreover, in test [3], the half-maximal inhibitory concentration (IC50) worked out at 2 nM.

Turning to `Cc1cc[n+](CCCC#Cc2cc(C#CCCC[n+]3ccc(C)c(C)c3)c(C#CCCC[n+]3ccc(C)c(C)c3)cc2C#CCCC[n+]2ccc(C)c(C)c2)cc1C`, the values for the Activity in test [1] and in test [2] were 9.8% and 0.6%, respectively. Also, the inhibition in the test listed under Rattus norvegicus is 17%.

`Cc1cc[n+](CCCCCc2cc(CCCCC[n+]3ccc(C)c(C)c3)c(CCCCC[n+]3ccc(C)c(C)c3)cc2CCCCC[n+]2ccc(C)c(C)c2)cc1C`: the Activity in test [1] is 0.5%; in test [2] it was 18%. Also, the inhibition in the test filed under Rattus norvegicus amounted to 36%.

With `c1ccc2c[n+](CCCCCc3cc(CCCCC[n+]4ccc5ccccc5c4)c(CCCCC[n+]4ccc5ccccc5c4)cc3CCCCC[n+]3ccc4ccccc4c3)ccc2c1`, the values for the Activity in test [1] and in test [2] were 6.5% and 24%, respectively. Further, the IC50 in test [3] worked out at 56 nM. In addition, the inhibition in the test filed under Rattus norvegicus came to 63%.

For `CN1CCC[C@H]1c1ccc[n+](CCCC#Cc2cc(C#CCCC[n+]3cccc([C@@H]4CCCN4C)c3)c(C#CCCC[n+]3cccc([C@@H]4CCCN4C)c3)cc2C#CCCC[n+]2cccc([C@@H]3CCCN3C)c2)c1`, the Activity stood at 38% in test [1] and 15% in test [2]. Further, the inhibition in the test listed under Rattus norvegicus was found to be 31%.

Turning to `Cc1cc[n+](CCCCCc2cc(CCCCC[n+]3ccc(C)cc3)c(CCCCC[n+]3ccc(C)cc3)cc2CCCCC[n+]2ccc(C)cc2)cc1`, the Activity in test [1] was 12%; in test [2], 8%. In the test filed under Rattus norvegicus, this molecule returned an inhibition of 46%.

For `Cc1ccc[n+](CCCCCc2cc(CCCCC[n+]3cccc(C)c3)c(CCCCC[n+]3cccc(C)c3)cc2CCCCC[n+]2cccc(C)c2)c1`, the Activity in test [1] and in test [2] was 12% throughout. In the test listed under Rattus norvegicus, this molecule registered an inhibition of 8%.

On to `c1ccc(-c2ccc[n+](CCCCCc3cc(CCCCC[n+]4cccc(-c5ccccc5)c4)c(CCCCC[n+]4cccc(-c5ccccc5)c4)cc3CCCCC[n+]3cccc(-c4ccccc4)c3)c2)cc1`, for which the Activity in test [1] worked out at 6.6%; in test [2], 33%. This molecule yielded an inhibition in the test listed under Rattus norvegicus of 19%.
